Source: PubChem BioAssay (The Scripps Research Institute Molecular Screening Center)
Shown are actives, neighbours in structure and some others; about 4.6% of the full set was active somewhere.
OX1R antag-1: OX1R (human) antagonism | hit rate 1.8% among 330,000 | O43613 | OX1R-expressing cells, FRET antagonist read-out | inhibition, % at 6.6 µM; in the data active = inhibition mostly above about 38%, no sharp cut-off; inactive = mostly below about 40%
TAAR1 antag: human TAAR1 antagonism; CHO RD-HGA16 TAAR1, Fluo-8 calcium fluorescence, antagonist; AID 624466; hit rate 1.5% among 360,000; inhibition, % at 3 µM;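 active = inhibition above a per-plate cutoff, the mean inhibition of test compounds on that plate plus 3 SD, cut at about 49% in these data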
Target sequence (Q96RJ0 whole entry, looked up): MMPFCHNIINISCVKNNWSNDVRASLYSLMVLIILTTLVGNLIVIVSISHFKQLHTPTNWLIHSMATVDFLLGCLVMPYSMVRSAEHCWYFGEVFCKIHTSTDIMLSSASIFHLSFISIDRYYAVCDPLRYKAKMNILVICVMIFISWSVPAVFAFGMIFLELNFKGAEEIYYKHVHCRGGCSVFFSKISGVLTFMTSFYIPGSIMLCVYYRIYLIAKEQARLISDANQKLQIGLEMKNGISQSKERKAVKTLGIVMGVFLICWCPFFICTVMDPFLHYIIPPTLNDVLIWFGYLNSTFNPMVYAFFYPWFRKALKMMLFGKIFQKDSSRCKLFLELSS
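System: RD-HGA16 CHO cells with stable hTAAR1 and Gα16 | Probe or stimulus: EC80 β-phenethylamine stimulus | Dosing: 3 µM, single point | Times: Dye loading 75 min at 37 °C, then 30 min room temperature | Measured by: Fluo-8 calcium-sensitive fluorescence | Read-out basis: % inhibition of agonist calcium response | Replicates: n of 1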
CHO parental Ca: signal in parental CHO cells, OX1R antagonist counter-screen. parental CHO-K1, ATP-induced calcium, Fluo-8 fluorescence. inhibition, % at 5.6 µM. hit rate 0.63% among 330,000. AID 463079;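 active = inhibition above that plate's mean sample inhibition plus 3 SD, cut at about 26% in these data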
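Test system: untransfected parental CHO cell line. Compound: one dose, 5.6 µM nominal. Detection: intracellular calcium via Fluo-8 no-wash fluorescent dye. Measure: % inhibition. Benchmarks: ATP-challenged DMSO wells low, unchallenged DMSO wells high.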
TAAR1 ag: human TAAR1 agonism. AID 624467. Q96RJ0. activation, % at 3 µM. hit rate 0.99% among 360,000. CHO RD-HGA16 TAAR1, Fluo-8 calcium fluorescence; vehicle wells 0%, saturating PEA agonist 100%;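 active = activation above the mean activation of all test compounds in the run plus 3 SD, cut at about 38% in these data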
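Assay system – CHO-derived RD-HGA16 cells with stable Gα16 and human TAAR1 · Compound dosing – one-point dosing at 3 µM (nominal) · Incubation – 17-24 h seeding, 75 min 37 °C dye, 30 min RT · Measured by – kinetic Fluo-8 calcium fluorescence · Control set – DMSO vehicle as 0%, PEA at EC100 as 100% · Repeats – single well for each compound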
OX1R antag-2: human HCRTR1 antagonism; O43613; CHO/OX1R cells, Fluo-8 calcium fluorescence, orexin A; inhibition, % at 5 µM; hit rate 0.43% among 330,000; AID 434989;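 active = inhibition above its plate's threshold, mean inhibition of all tested compounds on the plate plus 3 SD, cut at about 37% in these data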
GPR7 antag: human neuropeptides B/W receptor 1 antagonism; P48145; GPR7-expressing cells, fluorescence antagonist assay; inhibition, % at 4.4 µM; hit rate 1.1% among 290,000; in the data active = inhibition above about 16%, passing the limit was not always enough;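 note: cells stimulated with the agonist NPW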
GPR7 antag conf: human GPR7 antagonism, confirmation assay; shares compounds with GPR7 antag; GPR7-expressing cells, calcium fluorescence antagonist mode; inhibition, % at 4.4 µM; hit rate 52% among 2,400; AID 1952; in the data active = inhibition above about 24%;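 note: stimulated with the GPR7 agonist NPW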
MCHR1 antagonist: antagonizes human MCHR1, a GPR7 antagonist counter-screen; MCHR1-expressing cells, fluorescence antagonist assay; shares compounds with GPR7 antag; inhibition, % at 4.4 µM; AID 2148; hit rate 62% among 2,400; in the data active = inhibition above about 22%
Of the large screens only hits and unclear results are named; the others gave an inactive call (follow-up assays come after a bar, where shown).

O=C(C1CCCCC1)N1CCN=C1SCc1cccc([N+](=O)[O-])c1	GPR7 antag 48 | GPR7 antag conf inactive | MCHR1 antagonist inactive
C=CCCC(=O)NC1CC(C)(C)Cc2c1cnn2-c1ccc(OC)cc1 (centres undefined)	GPR7 antag 26 | GPR7 antag conf inactive | MCHR1 antagonist inactive
CCOC(=O)c1cnc2ccc(C(=O)OC)cc2c1Nc1ccc(C(=O)O)cc1	none
Cc1ccccc1-c1cccc2[nH]c3c(c12)CCN1C(=O)[C@H]2[C@H](C)ON(C)[C@H]2C[C@@H]31	none (no result: OX1R antag-1, CHO parental Ca, OX1R antag-2, GPR7 antag)
O=C(NCc1ccccc1)c1cc(=O)c2ccccc2o1	GPR7 antag 22.3 | GPR7 antag conf inactive | MCHR1 antagonist inactive
COC(=O)c1cn[nH]c1NC(=S)Nc1ccc(Cl)c(Cl)c1	none
Cc1ccnc(Nc2nc(-c3ccc(O)c(O)c3)cs2)c1	GPR7 antag 41 | GPR7 antag conf 57 | MCHR1 antagonist 48
COC(=O)[C@]12C[C@H](CC(=O)NCCC(C)C)C(=O)N(CCC3=CCCCC3)C1=C[C@H](C(C)(C)C)O[C@@H]2C	none (no result: OX1R antag-1, CHO parental Ca, OX1R antag-2, GPR7 antag)
CCn1nc(C)c(CN2CCC(C(=O)Nc3cccc(-c4cccc(Cl)c4)c3)CC2)c1C	GPR7 antag 26 | GPR7 antag conf inactive | MCHR1 antagonist 51
COc1ccccc1NC(=O)CSc1nc2ccccc2n1C(C)=O	GPR7 antag 21.0 | GPR7 antag conf inactive | MCHR1 antagonist inactive
COc1ccccc1/C=C(/C#N)C(=O)O	none (no result: OX1R antag-1, CHO parental Ca, OX1R antag-2) | GPR7 antag conf inactive | MCHR1 antagonist inactive
COc1ccccc1CCn1cnc(-c2ccccc2F)c1CC(C)C	none (no result: OX1R antag-1, CHO parental Ca, OX1R antag-2, GPR7 antag)
COc1ccc(-c2cn[nH]c2-c2ccc(OCc3ccc([N+](=O)[O-])cc3)cc2O)cc1OC	none
Fc1ccc(C(c2nnnn2C2CCCC2)N(Cc2ccco2)CC2CCCO2)cc1 (centres undefined)	GPR7 antag 31.7 | GPR7 antag conf 43.5 | MCHR1 antagonist 53.2
COC(=O)N1C[C@H](OCc2cn(-c3cc(Cl)cc(Cl)c3)nn2)[C@H](OCc2cn(-c3cc(Cl)cc(Cl)c3)nn2)C[C@@H]1c1ccccc1Br	none (no result: OX1R antag-1, CHO parental Ca, OX1R antag-2, GPR7 antag)
COc1cc2c(cc1OC)CN(C(=O)CSc1ccccc1C)CC2	none (no result: GPR7 antag)
CCOc1ccc(-c2nc(CSCC(=O)N3CCN(C(=O)c4ccco4)CC3)c(C)o2)cc1	none
Cc1cc(Cl)ccc1OCC(O)CNCCc1ccc(S(N)(=O)=O)cc1 (centres undefined)	GPR7 antag 68 | GPR7 antag conf 66 | MCHR1 antagonist 73
O=C1CC(NCc2ccccc2)C(=O)N1c1ccc(F)cc1 (centres undefined)	none (no result: OX1R antag-1, CHO parental Ca, OX1R antag-2)
CCOC(=O)c1c(NC(=O)CSc2ncccn2)sc2c1CCN(Cc1ccccc1)C2	GPR7 antag 27 (no result: OX1R antag-1, CHO parental Ca, OX1R antag-2) | GPR7 antag conf inactive | MCHR1 antagonist 51
Cc1cc(Cl)cc(C)c1OCCOCCNCc1ccccc1	GPR7 antag 27 | GPR7 antag conf 35 | MCHR1 antagonist 28
CCC(C)[C@H](NC(=O)C1(c2ccccc2)CCN(C(=O)OC(C)(C)C)CC1)C(=O)N[C@@H](C(=O)O)c1ccccc1 (some centres undefined)	GPR7 antag 27 | GPR7 antag conf inactive | MCHR1 antagonist inactive
CC(NC(=O)C(NC(=O)OCc1ccccc1)C(C)O)C(=O)OCc1ccccc1 (centres undefined)	none (no result: OX1R antag-1, CHO parental Ca, OX1R antag-2, GPR7 antag)
CN(C)c1ccc(/C=C(\C#N)c2ccccn2)cc1	GPR7 antag 30 | GPR7 antag conf inactive | MCHR1 antagonist 47
CC(=C\c1ccccc1)/C=C1/SC(=S)N(CCCC(=O)O)C1=O	GPR7 antag 39 (no result: OX1R antag-1, CHO parental Ca, OX1R antag-2) | GPR7 antag conf inactive | MCHR1 antagonist inactive
COc1ccccc1CC(=O)NCCCc1ccccc1	none
N#CC(C#N)=Cc1cnc(N2CCN(c3ccccc3)CC2)s1	GPR7 antag 41 | GPR7 antag conf inactive | MCHR1 antagonist 42
CCn1c(COc2ccc(C)cc2)nnc1SCC(=O)NCc1ccco1	GPR7 antag 24.1 | GPR7 antag conf inactive | MCHR1 antagonist inactive
Cc1ccc(CNc2nc(-c3cccnc3)nc3ccccc23)cc1	none
